Experimental data published in ChEMBL document CHEMBL6177914, “Human microbiome derived synthetic antimicrobial peptides with activity against Gram-negative, Gram-positive, and antibiotic resistant bacteria” (RSC Med Chem, 2025).
≈ marks a conversion by molar mass, not a printed value. Calls of active or inactive are those of the source. No cut-off for these calls is given here. Peptide text beside a SMILES is read from it.

Key:
Staphylococcus aureus [1] = experiment: Antibacterial activity against methicillin resistant Staphylococcus aureus BAA 2313 assessed as inhibition of bacterial growth incubated for 24 hrs by absorbance based microplate reader analysis; assay type: functional
Procedure, shortened: (§1)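 Broth microdilution. A single colony was grown 24 h in its recommended broth, then diluted 1:10 000 in the same medium. Peptide serial dilutions were added from DMSO stock at 4 µL per 196 µL inoculated medium. Plates were incubated aerobically or anaerobically as each pathogen requires, at 37 °C for 24 h, and OD600 was read. Duplicate wells; assay repeated five times independently.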

[2] = Retention time of compound by RP-HPLC analysis; assay type: physicochemical
Procedure, shortened: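 Analytical reversed-phase HPLC.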

Pseudomonas aeruginosa [3] = experiment: Bactericidal activity against Pseudomonas aeruginosa BAA 1744 assessed as inhibition of bacterial growth at MIC concentration incubated for 48 hrs by broth microdilution assay; assay type: functional, organism-based
Procedure, shortened: (§2)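 From broth-microdilution wells showing no growth, 10 µL was spotted onto agar and incubated 48 h at 37 °C. Plates were inspected for colonies. Fidaxomicin at 1 µM served as control.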

Escherichia coli [4] = experiment: Bactericidal activity against Escherichia coli ATCC 33694 assessed as inhibition of bacterial growth at MIC concentration incubated for 48 hrs by broth microdilution assay; assay type: functional, organism-based; procedure, shortened: as §2
Escherichia coli [5] = experiment: Antibacterial activity against Escherichia coli ATCC 33694 assessed as inhibition of bacterial growth incubated for 24 hrs by absorbance based microplate reader analysis; assay type: functional
Procedure, shortened: (§3)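 Broth microdilution. An overnight single-colony culture in recommended broth was diluted 1:10 000, and peptide serial dilutions in DMSO were added (4 µL into 196 µL). Plates incubated 24 h at 37 °C, aerobic or anaerobic as required, then OD600 read. Inhibition was calculated against pathogen-only and blank wells.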

Listeria monocytogenes [6] = experiment: Bactericidal activity against Listeria monocytogenes ATCC 15313 assessed as inhibition of bacterial growth at MIC concentration incubated for 48 hrs by broth microdilution assay; assay type: functional, organism-based; procedure, shortened: as §2
Enterococcus faecium [7] = experiment: Antibacterial activity against vancomycin resistant Enterococcus faecium BAA 2317 assessed as inhibition of bacterial growth incubated for 24 hrs by absorbance based microplate reader analysis; assay type: functional; details: for MIC: read-out: MIC100
Procedure, shortened: as §1, with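 “read. MIC was the lowest concentration giving 100% growth inhibition.” for “read.”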

Salmonella enterica [8] = experiment: Bactericidal activity against Salmonella enterica ATCC 13314 assessed as inhibition of bacterial growth at MIC concentration incubated for 48 hrs by broth microdilution assay; assay type: functional, organism-based; procedure, shortened: as §2
Staphylococcus aureus [9] = experiment: Bactericidal activity against methicillin resistant Staphylococcus aureus BAA 2313 assessed as inhibition of bacterial growth at MIC concentration incubated for 48 hrs by broth microdilution assay; assay type: functional, organism-based
Procedure, shortened: (§4)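 Plates were incubated 48 h at 37 °C and examined for colonies. A fidaxomicin-treated culture at 1 µM served as the control.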

Salmonella enterica [10] = experiment: Antibacterial activity against Salmonella enterica ATCC 13314 assessed as inhibition of bacterial growth incubated for 24 hrs by absorbance based microplate reader analysis; assay type: functional; procedure, shortened: as §3
Pseudomonas aeruginosa [11] = experiment: Antibacterial activity against Pseudomonas aeruginosa BAA 1744 assessed as inhibition of bacterial growth incubated for 24 hrs by absorbance based microplate reader analysis; assay type: functional; procedure, shortened: as §3
Enterococcus faecium [12] = experiment: Bactericidal activity against vancomycin resistant Enterococcus faecium BAA 2317 assessed as inhibition of bacterial growth at MIC concentration incubated for 48 hrs by broth microdilution assay; assay type: functional, organism-based; procedure, shortened: as §4
Staphylococcus aureus [13] = experiment: Bactericidal activity against Staphylococcus aureus ATCC 25923 assessed as inhibition of bacterial growth at MIC concentration incubated for 48 hrs by broth microdilution assay; assay type: functional, organism-based; procedure, shortened: as §2
Clostridioides difficile [14] = experiment: Bactericidal activity against Clostridium difficile ATCC 43602 assessed as inhibition of bacterial growth at MIC concentration incubated for 48 hrs by broth microdilution assay; assay type: functional, organism-based; procedure, shortened: as §2
Caco-2 [15] = experiment: Anti-inflammatory activity in human Caco-2 cells infected with Clostridium difficile ATCC 43602 assessed as reduction in TNFalpha level at MIC concentration by ELISA relative to control; assay type: functional; set-up: scale not given: the % may be the effect or the level left
Procedure, shortened: (§5)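 Caco-2 cells grown in DMEM + 10% FBS, 37 °C, 5% CO2, to 90% confluence, then seeded 30 000 cells/well and held 24 h. C. difficile was grown overnight anaerobically in meat broth, washed in PBS, and 1 µL of 0.5 OD600 culture added per 300 µL medium. […] Cytokine in supernatant measured by ELISA; three independent replicates.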

Listeria monocytogenes [16] = experiment: Antibacterial activity against Listeria monocytogenes ATCC 15313 assessed as inhibition of bacterial growth incubated for 24 hrs by absorbance based microplate reader analysis; assay type: functional; details: for MIC: read-out: MIC100; procedure, shortened: as §1
Caco-2 [17] = experiment: Anti-inflammatory activity in human Caco-2 cells infected with Clostridium difficile ATCC 43602 assessed as reduction in IL-6 level at MIC concentration by ELISA relative to control; assay type: functional; set-up: scale not given: the % may be the effect or the level left; procedure, shortened: as §5
Clostridioides difficile [18] = experiment: Antibacterial activity against Clostridium difficile ATCC 43602 assessed as inhibition of bacterial growth incubated for 24 hrs by absorbance based microplate reader analysis; assay type: functional; details: read-out: MIC100
Caco-2 [19] = experiment: Anti-inflammatory activity in human Caco-2 cells infected with Clostridium difficile ATCC 43602 assessed as reduction in IL-1beta level at MIC concentration by ELISA relative to control; assay type: functional; set-up: scale not given: the % may be the effect or the level left; procedure, shortened: as §5

Molecule	Activity (Staphylococcus aureus [1])	Retention_time [2]	Activity (Pseudomonas aeruginosa [3])	Activity (Escherichia coli [4])	Activity (Escherichia coli [5])	Activity (Listeria monocytogenes [6])	Activity (Enterococcus faecium [7])	Activity (Salmonella enterica [8])	Activity (Staphylococcus aureus [9])	Activity (Salmonella enterica [10])	Activity (Pseudomonas aeruginosa [11])	Activity (Enterococcus faecium [12])	Activity (Staphylococcus aureus [13])	Activity (Clostridioides difficile [14])	other results
H-LSKISG-NH2	inactive	9.94 min	Active	Active	inactive	Active	inactive	Active	Active	inactive	inactive	Active	Active	Active	
H-DAWNHADELV-NH2		15.95 min	Active	Active	inactive	Active	inactive	Active	Active	inactive	inactive	Active	Active	Active	Activity (Caco-2 [15]): 0%; Activity (Listeria monocytogenes [16]): inactive
H-MNKLNEVELSKI-NH2	inactive	11.81 min	Active	Active	inactive	Active	inactive	Active	Active	inactive	inactive	Active	Active	Active	
CC[C@H](C)[C@H](NC(=O)[C@H](C)NC(=O)[C@H](C)NC(=O)[C@@H](N)C(C)C)C(=O)N[C@@H](CC(C)C)C(=O)NCC(=O)N[C@@H](Cc1ccccc1)C(=O)N[C@@H](CC(C)C)C(=O)N[C@@H](C)C(=O)N[C@H](C(N)=O)[C@@H](C)O		14.9 min													
H-HADELVAGVKQ-NH2		9.41 min	Active	Active	inactive	Active		Active	Active	inactive	inactive	Active	Active	Active	
CC[C@H](C)[C@H](NC(=O)[C@H](C)NC(=O)[C@H](C)NC(=O)[C@@H](N)C(C)C)C(=O)N[C@@H](CC(C)C)C(=O)NCC(=O)N[C@@H](Cc1ccccc1)C(=O)N[C@@H](CC(C)C)C(=O)N[C@@H](C)C(=O)N[C@@H](C(N)=O)[C@H](C)O	inactive		Active	Active	inactive	Active	inactive	Active	Active	inactive	inactive	Active	Active	Active	Activity (Listeria monocytogenes [16]): inactive
H-IGPLVIPVAAIL-NH2		15.83 min	Active	Active	inactive	Active		Active	Active	inactive	inactive	Active	Active	Active	Activity (Caco-2 [17]): 25%; MIC (Clostridioides difficile [18]): 1.8 µM; MIC (Enterococcus faecium [7]): 1.5 µM
H-KLNEVELSKISGG-NH2		14.98 min	Active	Active	inactive	Active		Active	Active	inactive	inactive	Active	Active	Active	MIC (Listeria monocytogenes [16]): 2.6 µM
CC[C@H](C)[C@@H]1NC(=O)CNC(=O)CNC(=O)[C@H](CO)NC(=O)[C@H]([C@@H](C)CC)NC(=O)[C@H](CCCCN)NC(=O)[C@H](CO)NC(=O)[C@H](CC(C)C)NC(=O)[C@H](C(C)C)NC(=O)[C@@H]2CCCN2C(=O)[C@H]([C@@H](C)CC)NC(=O)[C@H](C(C)C)NC(=O)[C@H](CC(C)C)NC(=O)[C@@H]2CCCN2C(=O)CNC1=O (cyclo(LSKISGGIGPLVIPV))		18.35 min	Active	Active		Active		Active	Active	inactive		Active	Active	Active	Activity (Caco-2 [17]): 4%; MIC (Clostridioides difficile [18]): 0.9 µM (≈ 1.29 µg/mL); MIC (Listeria monocytogenes [16]): 1.5 µM (≈ 2.15 µg/mL)
H-LSKISGGIGP-NH2	inactive	13.63 min	Active	Active	inactive	Active	inactive	Active	Active	inactive	inactive	Active	Active	Active	
H-KISGGIGPLV-NH2	inactive	17.32 min	Active	Active	inactive	Active	inactive	Active	Active	inactive	inactive	Active	Active	Active	Activity (Listeria monocytogenes [16]): inactive
O=C(O)c1cn(C2CC2)c2cc(N3CCNCC3)c(F)cc2c1=O [CIPROFLOXACIN]															MIC (Enterococcus faecium [7]): 4 µM (≈ 1.33 µg/mL)
H-AGVKQGWERS-NH2		6.41 min	Active	Active		Active		Active	Active	inactive	inactive	Active	Active	Active	Activity (Caco-2 [15]): 0%; Activity (Caco-2 [19]): 18%
CCc1c(Cl)c(O)c(Cl)c(O)c1C(=O)O[C@H]1[C@H](O)[C@H](OC)[C@H](OC/C2=C\C=C\C[C@H](O)/C(C)=C/[C@H](CC)[C@@H](O[C@@H]3OC(C)(C)[C@@H](OC(=O)C(C)C)[C@H](O)[C@@H]3O)/C(C)=C/C(C)=C/C[C@@H]([C@@H](C)O)OC2=O)O[C@@H]1C [FIDAXOMICIN]															MIC (Clostridioides difficile [18]): 1 µM (≈ 1.06 µg/mL); MIC (Listeria monocytogenes [16]): 1 µM (≈ 1.06 µg/mL); MIC (Enterococcus faecium [7]): 2 µM (≈ 2.12 µg/mL)
